Measurements published in ChEMBL document CHEMBL1130136, “Novel biological response modifiers: phthalimides with tumor necrosis factor-alpha production-regulating activity” (J Med Chem, 1997).
≈ marks a conversion by molar mass, not a printed value.

Columns and labels:
HL-60 [1] = assay: Tumor necrosis factor-alpha production in human leukemia cell line (HL-60) stimulated with 10 nM 12-O-tetradecanoylphorbol 13-acetate (TPA) at 30 uMolar.; assay type: functional
How it was run: (§1)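 HL-60 cells at 5 × 10⁵/mL in RPMI1640 + 10% FBS were co-treated with 30 μM test compound and either 10 nM TPA or 50 nM OA for 16 h at 37 °C. Culture-medium TNF-α was measured by ELISA and expressed as % of inducer-alone control. Cell counts were taken at harvest. Assays were run in duplicate or triplicate (mean taken), at least three times.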

HL-60 [2] = assay: Tumor necrosis factor-alpha production in human leukemia cell line (HL-60) stimulated with 50 nM okadaic acid (OA), at 30 uMolar.; assay type: functional; how it was run: as §1
WI-38 [3] = assay: The cytotoxicity of the compounds assessed using human embryonic lung fibroblast WI-38 cells at (148 micro M); assay type: functional, cell-based
How it was run: (§2)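 WI-38 human embryonic lung fibroblasts (5 × 10³ cells/well) in RPMI1640 + 10% FCS were exposed to graded concentrations of compound for 48 h at 37 °C. Viability was read by WST-1 with 1-methoxy PMS (2 h, 37 °C; absorbance at 450 nm). IC50 was reported in μg/mL, with the μM equivalent in parentheses.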

WI-38 [4] = assay: The cytotoxicity of the compounds assessed using human embryonic lung fibroblast WI-38 cells at (83 micro M); assay type: functional, cell-based; how it was run: as §2
HL-60 [5] = assay: Inhibition of 50 nM okadaic acid induced tumor necrosis factor-alpha production in human leukemia cell line (HL-60) by 0.3 uM.; assay type: functional
How it was run: (§3)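 HL-60 cells (2.5 × 10⁵ in 0.5 mL, i.e. 5 × 10⁵/mL), growing exponentially in RPMI1640 + 10% FBS, were exposed to 10 nM TPA or 50 nM OA together with 0.3 μM test compound for 16 h at 37 °C. Secreted TNF-α was quantified by ELISA and expressed as % of inducer-alone production. Each run was done in duplicate or triplicate (mean taken) and repeated at least three times.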

HL-60 [6] = assay: Amount of tumor necrosis factor-alpha produced by human leukemia cell line (HL-60) stimulated with 10 nM12-O-tetradecanoylphorbol 13-acetate (TPA) at 0.3 uM, measured by ELISA; assay type: functional; how it was run: as §3
WI-38 [7] = assay: The cytotoxicity of the compounds assessed using human embryonic lung fibroblast WI-38 cells at (40 micro M); assay type: functional, cell-based; how it was run: as §2
WI-38 [8] = assay: In vitro cytotoxicity against human embryonic lung fibroblast WI-38 cells.; assay type: functional, cell-based; how it was run: as §2
WI-38 [9] = assay: The cytotoxicity of the compounds assessed using human embryonic lung fibroblast WI-38 cells at (39 micro M); assay type: functional, cell-based; how it was run: as §2
WI-38 [10] = assay: The cytotoxicity of the compounds assessed using human embryonic lung fibroblast WI-38 cells at (99 micro M); assay type: functional, cell-based; how it was run: as §2
WI-38 [11] = assay: The cytotoxicity of the compounds assessed using human embryonic lung fibroblast WI-38 cells at (2.6 micro M).; assay type: functional, cell-based; how it was run: as §2
WI-38 [12] = assay: The cytotoxicity of the compounds assessed using human embryonic lung fibroblast WI-38 cells at (95 micro M); assay type: functional, cell-based; how it was run: as §2
WI-38 [13] = assay: The cytotoxicity of the compounds assessed using human embryonic lung fibroblast WI-38 cells at (2.3 micro M); assay type: functional, cell-based; how it was run: as §2
HL-60 [14] = assay: Amount of tumor necrosis factor-alpha produced by human leukemia cell line (HL-60) stimulated with 50 nM okadaic acid (OA), at 0.3 uM, measured by ELISA.; assay type: functional; how it was run: as §3
HL-60 [15] = assay: Amount of tumor necrosis factor-alpha produced in human leukemia cell line (HL-60) stimulated with 10 nM12-O-tetradecanoylphorbol 13-acetate (TPA) at 0.3 micro M, measured by ELISA.; assay type: functional; how it was run: as §3
WI-38 [16] = assay: The cytotoxicity of the compounds assessed using human embryonic lung fibroblast WI-38 cells at (8 micro M); assay type: functional, cell-based; how it was run: as §2
WI-38 [17] = assay: The cytotoxicity of the compounds assessed using human embryonic lung fibroblast WI-38 cells at (136 micro M); assay type: functional, cell-based; how it was run: as §2
WI-38 [18] = assay: The cytotoxicity of the compounds assessed using human embryonic lung fibroblast WI-38 cells at (25 micro M); assay type: functional, cell-based; how it was run: as §2
WI-38 [19] = assay: The cytotoxicity of the compounds assessed using human embryonic lung fibroblast WI-38 cells at (53 micro M); assay type: functional, cell-based; how it was run: as §2
WI-38 [20] = assay: The cytotoxicity of the compounds assessed using human embryonic lung fibroblast WI-38 cells at (264 micro M); assay type: functional, cell-based; how it was run: as §2
WI-38 [21] = assay: The cytotoxicity of the compounds assessed using human embryonic lung fibroblast WI-38 cells at (121 micro M); assay type: functional, cell-based; how it was run: as §2
WI-38 [22] = assay: The cytotoxicity of the compounds assessed using human embryonic lung fibroblast WI-38 cells at (97 micro M); assay type: functional, cell-based; how it was run: as §2
WI-38 [23] = assay: The cytotoxicity of the compounds assessed using human embryonic lung fibroblast WI-38 cells at (20 micro M); assay type: functional, cell-based; how it was run: as §2
WI-38 [24] = assay: The cytotoxicity of the compounds assessed using human embryonic lung fibroblast WI-38 cells at (87 micro M); assay type: functional, cell-based; how it was run: as §2
HL-60 [25] = assay: Amount of tumor necrosis factor-alpha produced by human leukemia cell line (HL-60) stimulated with 10 nM12-O-tetradecanoylphorbol 13-acetate (TPA) at 0.3 uM, measured by ELISA.; assay type: functional; how it was run: as §3
WI-38 [26] = assay: The cytotoxicity assessed using human embryonic lung fibroblast WI-38 cells.; assay type: functional, cell-based; how it was run: as §2

SMILES	Amount of TNF-alpha (HL-60 [1])	Amount of TNF-alpha (HL-60 [2])	Amount of TNF-alpha (HL-60 [5])	Amount of TNF-alpha (HL-60 [6])	IC50 (WI-38 [8])	other results
CC(C)c1cccc(C(C)C)c1N1Cc2ccccc2C1=O	214%	40%	–	–	–	IC50 (WI-38 [3]): 43.1 µg/mL (≈ 147 µM)
C[C@@H](c1ccccc1)N1C(=O)c2c(F)c(F)c(F)c(F)c2C1=O	–	–	70%	143%	–	IC50 (WI-38 [4]): 26.8 µg/mL (≈ 82.9 µM)
C[C@H](c1ccccc1)N1C(=O)c2c(F)c(F)c(F)c(F)c2C1=O	–	–	2%	97%	–	IC50 (WI-38 [7]): 12.8 µg/mL (≈ 39.6 µM)
C[C@H](C1CCCCC1)N1C(=O)c2c(F)c(F)c(F)c(F)c2C1=O	–	–	10%	98%	> 100 µg/mL	–
CC(C)c1cccc(C(C)C)c1N1C(=O)c2ccc(O)cc2C1=O	153%	7%	–	–	–	IC50 (WI-38 [9]): 12.7 µg/mL (≈ 39.3 µM)
CC(C)c1cccc(C(C)C)c1N1C(=O)Cc2ccccc2C1=O	268%	50%	–	–	> 100 µg/mL	–
CC[C@@H](c1ccccc1)N1C(=O)c2c(F)c(F)c(F)c(F)c2C1=O	–	–	87%	235%	–	–
O=C1c2c(F)c(F)c(F)c(F)c2C(=O)N1[C@H]1CCc2ccccc21	–	–	98%	392%	> 100 µg/mL	–
CC(C)c1ccccc1N1C(=O)c2ccccc2C1=O	158%	105%	–	–	> 100 µg/mL	–
CCCCCc1ccccc1N1C(=O)c2ccccc2C1=O	151%	35%	–	–	> 100 µg/mL	–
C[C@@H](c1ccc(N)cc1)N1C(=O)c2c(F)c(F)c(F)c(F)c2C1=O	–	–	38%	262%	–	–
CC(C)c1ccc(N2C(=O)c3ccccc3C2=O)cc1	139%	33%	–	–	> 100 µg/mL	–
CC(C)c1cccc(C(C)C)c1N1C(=O)c2c(Cl)c(Cl)c(Cl)c(Cl)c2C1=O	250%	19%	–	–	> 100 µg/mL	–
COc1ccccc1N1C(=O)c2ccccc2C1=O	95%	21%	–	–	> 100 µg/mL	–
CC/N=C1\c2ccccc2C(=O)N1c1c(C(C)C)cccc1C(C)C	138%	75%	–	–	–	–
CCc1cccc(C)c1N1C(=O)c2ccccc2C1=O	188%	82%	–	–	–	IC50 (WI-38 [10]): 26.2 µg/mL (≈ 98.8 µM)
O=C1c2c(F)c(F)c(F)c(F)c2C(=O)N1C1Cc2ccccc2C1	–	–	43%	104%	–	IC50 (WI-38 [11]): 0.9 µg/mL (≈ 2.68 µM)
CC(C)c1cccc(C(C)C)c1N1C(=O)c2ccccc2C1=S	1252%	0%	–	–	–	IC50 (WI-38 [12]): 30.8 µg/mL (≈ 95.2 µM)
CC(C)c1cccc(C(C)C)c1N1C(=O)c2c(F)c(F)c(F)c(F)c2C1=O	–	–	–	–	–	IC50 (WI-38 [13]): 0.9 µg/mL (≈ 2.37 µM); Amount of TNF-alpha (HL-60 [14]): 0%; Amount of TNF-alpha (HL-60 [15]): 375%
C[C@@H](c1cccc2ccccc12)N1C(=O)c2c(F)c(F)c(F)c(F)c2C1=O	–	–	101%	101%	–	IC50 (WI-38 [16]): 2.8 µg/mL (≈ 7.5 µM)
C[C@H](c1cccc2ccccc12)N1C(=O)c2c(F)c(F)c(F)c(F)c2C1=O	–	–	2%	100%	–	IC50 (WI-38 [16]): 2.8 µg/mL (≈ 7.5 µM)
C[C@@H](C1CCCCC1)N1C(=O)c2c(F)c(F)c(F)c(F)c2C1=O	–	–	65%	124%	> 100 µg/mL	–
C/N=C1\c2ccccc2C(=O)N1c1c(C(C)C)cccc1C(C)C	134%	37%	–	–	–	–
CCc1cccc(CC)c1N1C(=O)c2ccccc2C1=O	453%	53%	–	–	–	IC50 (WI-38 [17]): 38 µg/mL (≈ 136 µM)
CC(C)c1cccc(C(C)C)c1N1C(=O)c2cccc(O)c2C1=O	239%	64%	–	–	> 100 µg/mL	–

SMILES	Amount of TNF-alpha (HL-60 [1])	Amount of TNF-alpha (HL-60 [2])	Amount of TNF-alpha (HL-60 [5])	Amount of TNF-alpha (HL-60 [6])	IC50 (WI-38 [8])	other results
CC(C)c1cccc(C(C)C)c1N1C(=O)c2ccccc2C1=O	602%	21%	–	–	> 100 µg/mL	–
Cc1cccc(C)c1N1C(=O)c2ccccc2C1=O	161%	40%	–	–	> 100 µg/mL	–
CC(C)c1cccc(C(C)C)c1N1C(=O)c2cc3ccccc3cc2C1=O	144%	48%	–	–	> 100 µg/mL	–
Cc1ccccc1N1C(=O)c2ccccc2C1=O	100%	68%	–	–	> 100 µg/mL	–
CC(C)c1cccc(C(C)C)c1N1C(=O)c2cccc(N)c2C1=O	248%	21%	–	–	–	IC50 (WI-38 [18]): 8.1 µg/mL (≈ 25.1 µM)
CC(C)c1cccc(C(C)C)c1N1C(=O)c2ccc(N)cc2C1=O	242%	28%	–	–	–	IC50 (WI-38 [19]): 17.4 µg/mL (≈ 54 µM)
CC(C)c1cccc(C(C)C)c1N1C(=O)c2cccc([N+](=O)[O-])c2C1=O	792%	54%	–	–	–	IC50 (WI-38 [20]): 93.1 µg/mL (≈ 264 µM)
CC(C)c1cccc(C(C)C)c1N1C(=O)c2ccc([N+](=O)[O-])cc2C1=O	683%	54%	–	–	–	IC50 (WI-38 [21]): 42.7 µg/mL (≈ 121 µM)
Cc1cc(C)cc(N2C(=O)c3ccccc3C2=O)c1	136%	89%	–	–	> 100 µg/mL	–
Cc1cccc(C(C)C)c1N1C(=O)c2ccccc2C1=O	234%	33%	–	–	–	IC50 (WI-38 [22]): 28.1 µg/mL (≈ 101 µM)
CC(C)c1cccc(C(C)C)c1N1C(=O)c2c(Br)c(Br)c(Br)c(Br)c2C1=O	235%	3%	–	–	–	–
C[C@@H](c1ccc([N+](=O)[O-])cc1)N1C(=O)c2c(F)c(F)c(F)c(F)c2C1=O	–	–	32%	268%	–	–
C[C@H](c1ccc(N)cc1)N1C(=O)c2c(F)c(F)c(F)c(F)c2C1=O	–	–	27%	241%	–	–
CCc1cccc(C(C)C)c1N1C(=O)c2ccccc2C1=O	255%	26%	–	–	–	IC50 (WI-38 [23]): 6 µg/mL (≈ 20.5 µM)
O=C1c2c(F)c(F)c(F)c(F)c2C(=O)N1[C@@H]1CCc2ccccc21	–	–	43%	233%	–	IC50 (WI-38 [24]): 30.3 µg/mL (≈ 90.4 µM)
CC[C@H](c1ccccc1)N1C(=O)c2c(F)c(F)c(F)c(F)c2C1=O	–	–	67%	111%	–	–
CC(C)c1cccc(N2C(=O)c3ccccc3C2=O)c1	158%	105%	–	–	> 100 µg/mL	–
O=C1c2ccccc2C(=O)N1c1ccccc1-c1ccccc1	262%	40%	–	–	> 100 µg/mL	–
C[C@H](c1ccc([N+](=O)[O-])cc1)N1C(=O)c2c(F)c(F)c(F)c(F)c2C1=O	–	–	27%	239%	–	–
CC(=O)Nc1ccc([C@H](C)N2C(=O)c3c(F)c(F)c(F)c(F)c3C2=O)cc1	–	–	80%	–	–	Amount of TNF-alpha (HL-60 [25]): 268%
O=C1c2ccccc2C(=O)N1c1ccccc1[N+](=O)[O-]	89%	53%	–	–	> 100 µg/mL	–
CC(=O)Nc1ccc([C@@H](C)N2C(=O)c3c(F)c(F)c(F)c(F)c3C2=O)cc1	–	–	55%	220%	–	–
O=C1c2ccccc2C(=O)N1c1ccccc1 [N-PHENYL-PHTHALIMIDE]	100%	61%	–	–	> 100 µg/mL	–
O=C1CCC(N2C(=O)c3ccccc3C2=O)C(=O)N1 (stereo unspecified) [THALIDOMIDE]	135%	58%	–	–	–	IC50 (WI-38 [26]): > 100 µg/mL
